SENP6 inh: SENP6 protease inhibition; Q9GZR1; Recombinant SENP6 catalytic domain, aminoluciferin luminescence; inhibition, % at 10 µM; hit rate 1.8% among 330,000; AID 2599;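 active = inhibition above about 50% at the single tested dose, limit read from the data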
SENP8 block-1: blocks the human protease SENP8; purified SENP8, Z-RLRGG-aminoluciferin cleavage, luminescence; inhibition, % at 10 µM; hit rate 1.2% among 330,000; AID 2540; in the data active = inhibition above about 50%
Target sequence (Q96LD8 whole entry, looked up): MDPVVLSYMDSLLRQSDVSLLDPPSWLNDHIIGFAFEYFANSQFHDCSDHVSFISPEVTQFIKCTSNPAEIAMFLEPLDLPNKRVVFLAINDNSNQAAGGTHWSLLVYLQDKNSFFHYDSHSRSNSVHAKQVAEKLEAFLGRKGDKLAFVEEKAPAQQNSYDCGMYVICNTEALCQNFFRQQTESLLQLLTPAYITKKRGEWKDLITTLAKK
SENP1 FRET inh: SENP1 (human) catalytic domain inhibition; Q9P0U3; recombinant SENP1 catalytic domain, CyPet-SUMO1-YPet FRET cleavage; inhibition, % at 10 µM; AID 624204; hit rate 0.21% among 360,000;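 active = inhibition at least 30% at 10 µM, raw YFP signal under a set limit, fluorescence ratio 0.5 to 1.5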
Target sequence (Q9P0U3 419-644 limits assumed): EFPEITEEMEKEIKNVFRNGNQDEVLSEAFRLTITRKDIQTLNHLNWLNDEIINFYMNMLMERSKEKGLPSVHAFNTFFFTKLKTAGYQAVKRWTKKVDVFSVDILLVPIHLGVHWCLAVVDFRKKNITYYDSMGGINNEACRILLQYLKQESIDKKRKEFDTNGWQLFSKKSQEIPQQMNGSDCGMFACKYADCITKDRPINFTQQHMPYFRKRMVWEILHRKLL
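Assay system: hSENP1 catalytic domain, recombinant. Amount: SENP1 enzyme, 20 pM final. Schedule: 50 min reaction, RT, dark. Technique: FRET, CFP and YFP emission. Control set: no-enzyme wells low, DMSO-plus-enzyme wells high control.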
SENP8 block-2: SENP8 (human) protease inhibition. Q96LD8. recombinant SENP8, Nedd8 substrate fluorescence. inhibition, % at 20 µM. hit rate 0.64% among 360,000. AID 602440; in the data active = inhibition mostly above about 40%, no sharp cut-off; inactive = mostly below about 27%
SENP7 block: blocks the human protease SENP7 | hit rate 1.5% among 330,000 | recombinant SENP7, Z-RLRGG-aminoluciferin luminescence, 40 min | AID 434973 | inhibition, % at 5 µM | Q9BQF6;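 active = inhibition above about 50% at the single test dose, limit read from the data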
SENP1 inh conf: SENP1 (human) inhibition, single concentration confirmation | inhibition, % at 10 µM | shares compounds with SENP1 FRET inh | hit rate 34% among 520 | recombinant SENP1, CyPet-SUMO1-YPet FRET cleavage; in the data active = inhibition mostly above about 35%, no sharp cut-off; inactive = mostly below about 32%
SENP1 kin conf: SENP1 (human) inhibition, kinetic confirmation; hit rate 26% among 520; recombinant SENP1, CyPet-SUMO1-YPet FRET kinetic cleavage; inhibition, % at 10 µM; shares compounds with SENP1 FRET inh; AID 651690; in the data active = inhibition mostly above about 32%, no sharp cut-off; inactive = mostly below about 29%
Of the large screens only hits and unclear results are named; the others gave an inactive call (follow-up assays come after a bar, where shown); ! = repeats disagree. Most compounds without a hit are left out; they make up all but 2.5% or so of the library.

O=C(c1ccc([N+](=O)[O-])s1)N1CCc2ccccc21	SENP1 FRET inh 55.0 | SENP1 inh conf inactive | SENP1 kin conf inactive
C[C@@H]1CN([C@H](C)CO)C(=O)CCCn2nncc2CO[C@@H]1CN(C)S(=O)(=O)c1ccccc1F	none (no result: SENP6 inh, SENP8 block-1, SENP7 block)
CCCN=C(C)c1c(-c2ccccc2)[nH]n(-c2nc3ccccc3s2)c1=O	none
COc1ccc2c(c1)c1nc3ccccc3nc1n2Cc1ccc(OC)c(OC)c1	SENP1 FRET inh 39 (no result: SENP6 inh, SENP8 block-1, SENP7 block) | SENP1 inh conf 63 | SENP1 kin conf 52
NC(N)=NCCCS(=O)(=O)Nc1ccc(Nc2c3ccccc3nc3cc([N+](=O)[O-])ccc23)cc1	SENP1 FRET inh 51 (no result: SENP6 inh, SENP8 block-1, SENP7 block) | SENP1 inh conf inactive | SENP1 kin conf inactive
Cn1c(=O)c2[nH]c(-c3ccccc3)c(O)c2n(C)c1=O	SENP1 FRET inh 60.0 | SENP1 inh conf 56.2 | SENP1 kin conf 54.1
Cc1cc(O)c(/C=N/OCc2ccc(Cl)cc2Cl)c(=O)o1	none
NC(=O)c1sc2nc(-c3ccccc3)c3c(c2c1N)CCCC3	none
O=C(NCCSCc1ccccc1)c1ccc(C2SCC(=O)N2Cc2ccccc2)cc1 (centres undefined)	SENP1 FRET inh 63 | SENP1 inh conf 45 | SENP1 kin conf 50
O=C(Nc1ccc2c(c1)CCC2)c1c(F)cccc1Cl	none
CC1Cc2ccccc2N1C(=O)COC(=O)/C=C/c1ccc(F)cc1 (centres undefined)	none
CCCCCCn1c(=O)n2n(c1=O)C[C@]1(OC(=O)Nc3c(C)noc3C)CN(S(=O)(=O)c3ccc(C)cc3)C[C@]1(O)C2	none (no result: SENP6 inh, SENP8 block-1, SENP7 block)
O=C(/C=C/c1cccs1)N1CCCC1	none
Cc1ccc2nc3sc(C(=O)NCc4ccco4)c(N)c3cc2c1	SENP1 FRET inh 34.3 | SENP1 inh conf 110.2 | SENP1 kin conf 71.2
CN(C)CCN1C(=O)C(O)=C(C(=O)c2cc3ccccc3o2)C1c1ccc(N(C)C)cc1 (centres undefined)	SENP1 FRET inh 31 | SENP1 inh conf inactive | SENP1 kin conf inactive
O=C(O)c1ccc(N/N=C/c2cccc3nccnc23)cc1	SENP1 FRET inh 53.4 | SENP1 inh conf 46.4 | SENP1 kin conf 38.9
COc1ccc(OC)c(CCNC(=O)c2ccc3c(=O)[nH]c4c(C(=O)NC(C)C)sc(=S)n4c3c2)c1	SENP1 FRET inh 50.3 | SENP1 inh conf 41.4 | SENP1 kin conf 40.1
Cc1c(NN=C(C#N)C#N)c(=O)n(-c2ccccc2)n1C	SENP1 FRET inh 46 | SENP1 inh conf inactive | SENP1 kin conf inactive
Cc1ccccc1S(=O)(=O)Oc1ccc2ccc(O)cc2c1	none
O=C1CCCC2=C1Sc1ccc(Cl)cc1N2	SENP1 FRET inh 72 | SENP1 inh conf 93 | SENP1 kin conf 50
Cc1ccc2cc3c(N)c(C(=O)N4CCOCC4)sc3nc2c1	SENP1 FRET inh 46.9 | SENP1 inh conf 40.1 | SENP1 kin conf inactive
COC(=O)C1=C(C)N(Cc2ccco2)C(=O)/C1=C\c1ccc(N(C)C)cc1	SENP1 FRET inh 46.1 | SENP1 inh conf inactive | SENP1 kin conf inactive
CC1CCN(CCCNC(=O)C2CCN(S(=O)(=O)N3CCCCC3)CC2)CC1	none
C=CCOc1ccc(/C=N/n2nnnc2N)cc1OC	none
Cc1[nH]nc(C(F)(F)F)c1N=NN1CCOCC1	none (no result: SENP6 inh, SENP8 block-1, SENP7 block)
Cn1c(=O)c2[nH]c(-c3ccccc3Cl)c(O)c2n(C)c1=O	SENP1 FRET inh 31.6 | SENP1 inh conf inactive | SENP1 kin conf inactive
CSCCC(C(=O)Nc1c(C)cccc1C)N1CCN(c2ccc(C(F)(F)F)cn2)CC1 (centres undefined)	none (no result: SENP6 inh, SENP8 block-1, SENP7 block)
O=C(NC(=S)Nc1ccccc1O)c1cncc(Br)c1	SENP1 FRET inh 29.6 | SENP1 inh conf inactive | SENP1 kin conf inactive
C=CCn1c(=NC(=O)c2cccc(N3C(=O)CCC3=O)c2)sc2cccc(OC)c21	none
C=CCNC(=O)c1cccc2c1C(=O)c1ccc(N3CCOCC3)cc1S2(=O)=O	SENP1 FRET inh 80.1 | SENP1 inh conf 61.0 | SENP1 kin conf 44.7
Cc1ccc([C@@H]2C[C@H]3[C@@H](CN2S(=O)(=O)c2ccc(Cl)cc2)C(=O)C[C@@H](c2ccc(C)cc2)N3S(=O)(=O)c2ccc(Cl)cc2)cc1	none (no result: SENP6 inh, SENP8 block-1, SENP7 block)
CC(=O)Nc1ccccc1C(=O)C(=O)Nc1ccc(F)c(Cl)c1	none
Cc1sc(-c2ccccn2)nc1OC(=O)c1cccc(Cl)c1Cl	SENP1 FRET inh 35.6 | SENP1 inh conf inactive | SENP1 kin conf 50.0
Cc1ccc(-c2csc(NC(=O)c3cccc(S(=O)(=O)N4CCN(C)CC4)c3)n2)cc1	none
O=C(NC(Cc1ccccc1)C(=O)O)/C(=C\c1ccc([N+](=O)[O-])cc1)NC(=O)c1ccco1 (centres undefined)	SENP1 FRET inh 33 | SENP1 inh conf inactive | SENP1 kin conf inactive
CC(=O)c1cc(-c2ccc(F)cc2)n(CCC(=O)Nc2cccnc2)c1C	none
CCN1/C(=C/C=C2/SC(=Nc3cccc4ncccc34)N(C)C2=O)Sc2ccccc21	SENP1 FRET inh 36.6 (no result: SENP6 inh, SENP8 block-1, SENP7 block) | SENP1 inh conf inactive | SENP1 kin conf inactive
COc1ccc2nc3ccccc3nc2c1NC(=O)c1ccc(Br)cc1	SENP1 FRET inh 92 | SENP1 inh conf 105 | SENP1 kin conf 60
COc1ccccc1-n1cc(-c2ccc([N+](=O)[O-])cc2)[nH]c1=S	SENP1 FRET inh 43 | SENP1 inh conf inactive | SENP1 kin conf inactive
CCN(CC)c1ccc(C(=O)Nn2cnc3ccccc3c2=O)cc1	none
O=C1CC(O)(C(F)F)Oc2ccc3ccccc3c21 (centres undefined)	none
Cc1cc(/C=C(\C#N)C(=O)N2CCOCC2)c(C)n1C1CCCC1	none
CC(C)(C)NC(=S)NCC1CC1	none
CC(=O)c1ccccc1C(=O)N1CCCC(C(=O)c2ccc(C(F)(F)F)cc2)C1 (centres undefined)	none
Cc1ccc(S(=O)(=O)N2CCc3c2cc([N+](=O)[O-])cc3[N+](=O)[O-])cc1	none
Fc1ccc(C2=CC(c3cccs3)n3nnnc3N2)cc1 (centres undefined)	SENP1 FRET inh 33 | SENP1 inh conf inactive | SENP1 kin conf inactive
N#C/C(=C\c1ccc(/C=C(/C#N)c2nn(CCO)c(N)c2C#N)cc1)c1nn(CCO)c(N)c1C#N	SENP1 FRET inh 38 | SENP1 inh conf inactive | SENP1 kin conf inactive
COc1cccc(CNC(=O)C2CSC3(C)CCC(=O)N23)c1 (centres undefined)	SENP1 FRET inh 38 | SENP1 inh conf inactive | SENP1 kin conf inactive

Source: PubChem
